Source: ChEMBL document CHEMBL1828597, “Tyrosyl-tRNA synthetase inhibitors as antibacterial agents: synthesis, molecular docking and structure-activity relationship analysis of 3-aryl-4-arylaminofuran-2(5H)-ones” (Eur J Med Chem, 2011)
pIC50: −log10 of the molar value. Values after ≈ are worked out from the molar mass of the structure shown.

Tests used:
Staphylococcus aureus = assay: Antibacterial activity against Staphylococcus aureus ATCC 25923 after 24 hrs by MTT assay; format: functional; conditions: ATCC 25923, 24 h
In short: (§1)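 LB medium, inocula of about 10⁵ cfu/mL in 96-well plates against serially diluted compounds (DMSO stock diluted in 50% v/v DMSO/PBS), 37 °C for 24 h. Read-out: PBS containing 2 mg/mL MTT added for 4–5 h at room temperature, wells emptied, solubilizer added for 12 h at room temperature, then OD at 550 nm. MIC₅₀ from this colorimetric read.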

Escherichia coli = assay: Antibacterial activity against Escherichia coli ATCC 35218 after 24 hrs by MTT assay; format: functional; conditions: ATCC 35218, 24 h; in short: as §1
Candida albicans = assay: Antifungal activity against Candida albicans ATCC 10231 after 48 hrs by MTT assay; conditions: ATCC 10231, 48 h
[1] = Inhibition of Staphylococcus aureus TyrRS assessed as inhibition of [3H]tyrosine incorporation after 10 mins by liquid scintillation counting
Bacillus subtilis = assay: Antibacterial activity against Bacillus subtilis ATCC 6633 after 24 hrs by MTT assay; format: functional; conditions: ATCC 6633, 24 h; in short: as §1

SMILES	MIC50 (Staphylococcus aureus)	MIC50 (Escherichia coli)	MIC50 (Candida albicans)	pIC50 [1]	MIC50 (Bacillus subtilis)
CC(=O)N1CCN(c2ccc(OCC3COC(Cn4ccnc4)(c4ccc(Cl)cc4Cl)O3)cc2)CC1 (centres undefined) [KETOCONAZOLE]	–	–	4.1 µg/mL (≈ 7.71 µM)	–	–
O=C1OCC(Nc2ccccc2[N+](=O)[O-])=C1c1ccccc1	> 50 µg/mL	> 50 µg/mL	> 50 µg/mL	< 4.00	> 50 µg/mL
O=C1OCC(Nc2cccc([N+](=O)[O-])c2)=C1c1ccccc1	> 50 µg/mL	> 50 µg/mL	> 50 µg/mL	4.35	> 50 µg/mL
COc1ccccc1NC1=C(c2ccc(Br)cc2)C(=O)OC1	> 50 µg/mL	> 50 µg/mL	> 50 µg/mL	4.43	> 50 µg/mL
CC1(C)S[C@@H]2[C@H](NC(=O)Cc3ccccc3)C(=O)N2[C@H]1C(=O)O [PENICILLIN G]	–	2 µg/mL (≈ 5.98 µM)	–	–	–
COc1cc(NC2=C(c3ccc(Br)cc3)C(=O)OC2)cc(OC)c1	> 50 µg/mL	> 50 µg/mL	> 50 µg/mL	4.76	> 50 µg/mL
O=C1OCC(Nc2ccccc2[N+](=O)[O-])=C1c1ccc(Br)cc1	> 50 µg/mL	> 50 µg/mL	> 50 µg/mL	4.17	> 50 µg/mL
COc1ccc(NC2=C(c3ccc(Br)cc3)C(=O)OC2)cc1	> 50 µg/mL	> 50 µg/mL	> 50 µg/mL	4.01	> 50 µg/mL
COc1ccccc1NC1=C(c2cccc(Cl)c2)C(=O)OC1	49.4 µg/mL (≈ 156 µM)	> 50 µg/mL	> 50 µg/mL	4.49	> 50 µg/mL
O=C1OCC(Nc2ccccc2[N+](=O)[O-])=C1c1cccc(Cl)c1	> 50 µg/mL	> 50 µg/mL	> 50 µg/mL	4.30	> 50 µg/mL
O=C1OCC(Nc2ccccc2Cl)=C1c1ccccc1	> 50 µg/mL	> 50 µg/mL	> 50 µg/mL	4.05	> 50 µg/mL
CN(C1=C(c2ccc(Br)cc2)C(=O)OC1)c1ccccc1	45.8 µg/mL (≈ 133 µM)	> 50 µg/mL	> 50 µg/mL	4.53	> 50 µg/mL
O=C1OCC(Nc2ccc(O)cc2)=C1c1ccc(Br)cc1	> 50 µg/mL	> 50 µg/mL	> 50 µg/mL	4.07	> 50 µg/mL
Cc1ccc(NC2=C(c3ccc(Br)cc3)C(=O)OC2)cc1	> 50 µg/mL	> 50 µg/mL	> 50 µg/mL	< 4.00	> 50 µg/mL
O=C1OCC(Nc2ccc([N+](=O)[O-])cc2)=C1c1ccc(Br)cc1	> 50 µg/mL	> 50 µg/mL	> 50 µg/mL	4.20	> 50 µg/mL

The next lines start with the values.

MIC50 (Staphylococcus aureus)	MIC50 (Escherichia coli)	MIC50 (Candida albicans)	pIC50 [1]	MIC50 (Bacillus subtilis)	SMILES
21.5 µg/mL (≈ 67.2 µM)	> 50 µg/mL	46.8 µg/mL (≈ 146 µM)	4.80	47.5 µg/mL (≈ 148 µM)	O=C1OCC(Nc2ccccc2Cl)=C1c1cccc(Cl)c1
32.1 µg/mL (≈ 112 µM)	> 50 µg/mL	41.8 µg/mL (≈ 146 µM)	4.68	> 50 µg/mL	O=C1OCC(Nc2cccc(Cl)c2)=C1c1ccccc1
0.42 µg/mL (≈ 1.05 µM)	> 50 µg/mL	5.8 µg/mL (≈ 14.5 µM)	6.41	2.2 µg/mL (≈ 5.51 µM)	O=C1OCC(Nc2cc(Cl)cc(Cl)c2)=C1c1ccc(Br)cc1
6.5 µg/mL (≈ 15.9 µM)	> 50 µg/mL	18.7 µg/mL (≈ 45.7 µM)	5.27	31.6 µg/mL (≈ 77.2 µM)	O=C1OCC(Nc2ccc(Br)cc2)=C1c1cccc(Br)c1
10.2 µg/mL (≈ 23.9 µM)	> 50 µg/mL	28.6 µg/mL (≈ 67 µM)	5.04	38.6 µg/mL (≈ 90.4 µM)	O=C1OCC(Nc2cc(Br)cc(Br)c2)=C1c1ccc(F)cc1
34.6 µg/mL (≈ 94.9 µM)	> 50 µg/mL	49.3 µg/mL (≈ 135 µM)	4.68	> 50 µg/mL	O=C1OCC(Nc2ccccc2Cl)=C1c1ccc(Br)cc1
25.2 µg/mL (≈ 72.8 µM)	> 50 µg/mL	> 50 µg/mL	4.81	> 50 µg/mL	O=C1OCC(Nc2cccc(O)c2)=C1c1ccc(Br)cc1
2.9 µg/mL (≈ 8.63 µM)	> 50 µg/mL	10.2 µg/mL (≈ 30.3 µM)	5.46	9.8 µg/mL (≈ 29.2 µM)	O=C1OCC(Nc2cc(Cl)cc(Cl)c2)=C1c1ccc(O)cc1
2.3 µg/mL (≈ 4.71 µM)	> 50 µg/mL	8.5 µg/mL (≈ 17.4 µM)	5.72	8.8 µg/mL (≈ 18 µM)	O=C1OCC(Nc2cc(Br)cc(Br)c2)=C1c1cccc(Br)c1
27.8 µg/mL (≈ 84.2 µM)	> 50 µg/mL	37.5 µg/mL (≈ 114 µM)	4.78	41.7 µg/mL (≈ 126 µM)	O=C1OCC(Nc2ccccc2)=C1c1ccc(Br)cc1
1.1 µg/mL (≈ 2.27 µM)	–	–	–	0.42 µg/mL (≈ 0.867 µM)	NC[C@H]1O[C@H](O[C@H]2[C@H](O)[C@@H](O[C@H]3O[C@H](CO)[C@@H](O)[C@H](N)[C@H]3O)[C@H](N)C[C@@H]2N)[C@H](O)[C@@H](O)[C@@H]1O [KANAMYCIN]
23.5 µg/mL (≈ 48.2 µM)	> 50 µg/mL	49.2 µg/mL (≈ 101 µM)	4.87	> 50 µg/mL	O=C1OCC(Nc2cc(Br)cc(Br)c2)=C1c1ccc(Br)cc1
0.06 µg/mL (≈ 0.15 µM)	> 50 µg/mL	5.4 µg/mL (≈ 13.5 µM)	7.05	1.2 µg/mL (≈ 3.01 µM)	O=C1OCC(Nc2cc(Cl)cc(Cl)c2)=C1c1cccc(Br)c1
10.8 µg/mL (≈ 28.8 µM)	> 50 µg/mL	26.3 µg/mL (≈ 70.1 µM)	4.99	28.6 µg/mL (≈ 76.2 µM)	O=C1OCC(Nc2cccc([N+](=O)[O-])c2)=C1c1ccc(Br)cc1
7.1 µg/mL (≈ 19.4 µM)	> 50 µg/mL	21.7 µg/mL (≈ 59.3 µM)	5.20	19.4 µg/mL (≈ 53 µM)	O=C1OCC(Nc2cc(F)cc(F)c2)=C1c1ccc(Br)cc1
2.9 µg/mL (≈ 8.18 µM)	> 50 µg/mL	10.1 µg/mL (≈ 28.5 µM)	5.54	13.4 µg/mL (≈ 37.8 µM)	O=C1OCC(Nc2cc(Cl)cc(Cl)c2)=C1c1cccc(Cl)c1
12.6 µg/mL (≈ 34.6 µM)	> 50 µg/mL	25.7 µg/mL (≈ 70.5 µM)	4.82	> 50 µg/mL	O=C1OCC(Nc2ccc(Cl)cc2)=C1c1ccc(Br)cc1
1.8 µg/mL (≈ 5.14 µM)	> 50 µg/mL	7.2 µg/mL (≈ 20.6 µM)	5.80	9.6 µg/mL (≈ 27.4 µM)	COc1ccc(C2=C(Nc3cc(Cl)cc(Cl)c3)COC2=O)cc1
2.5 µg/mL (≈ 6.86 µM)	> 50 µg/mL	9 µg/mL (≈ 24.7 µM)	5.77	11.3 µg/mL (≈ 31 µM)	O=C1OCC(Nc2cccc(Cl)c2)=C1c1ccc(Br)cc1
39 µg/mL (≈ 118 µM)	> 50 µg/mL	> 50 µg/mL	4.59	> 50 µg/mL	O=C1OCC(Nc2ccccn2)=C1c1ccc(Br)cc1
4.6 µg/mL (≈ 14.4 µM)	> 50 µg/mL	12.2 µg/mL (≈ 38.1 µM)	5.37	11.7 µg/mL (≈ 36.5 µM)	O=C1OCC(Nc2cccc(Cl)c2)=C1c1cccc(Cl)c1
23.1 µg/mL (≈ 56.5 µM)	> 50 µg/mL	41.8 µg/mL (≈ 102 µM)	4.94	> 50 µg/mL	O=C1OCC(Nc2ccc(Br)cc2)=C1c1ccc(Br)cc1
3.3 µg/mL (≈ 10.3 µM)	> 50 µg/mL	9.7 µg/mL (≈ 30.3 µM)	5.62	10.9 µg/mL (≈ 34 µM)	O=C1OCC(Nc2cccc(Cl)c2)=C1c1ccc(Cl)cc1
